Results reported in ChEMBL document CHEMBL1811862, “Ieodomycins A-D, antimicrobial fatty acids from a marine Bacillus sp” (2011).
≈ marks a conversion by molar mass, not a printed value.

Experiments:
Type in all cases: functional
Saccharomyces cerevisiae = test: Antimicrobial activity against Saccharomyces cerevisiae KCTC 7913 after 48 hrs by broth dilution method; settings: KCTC 7913, 48 h
In short: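 Yeast maltose broth, with twofold serial dilutions spanning 0.5–512.0 μg/mL in microtiter plates. An overnight yeast culture was adjusted to 1.5 × 10⁸ cfu/mL by the 0.5 McFarland standard and added to each well. Plates were held 48 h at 30 °C. MIC was the lowest concentration without visible turbidity.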

Bacillus subtilis = test: Antimicrobial activity against Bacillus subtilis KCTC 1021 after 24 hrs by broth dilution method; settings: KCTC 1021, 24 h
In short: (§1)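 Twofold serial dilutions in nutrient broth (0.5–512.0 μg/mL) in microtiter plates. An overnight culture was adjusted to 1.5 × 10⁸ cfu/mL against the 0.5 McFarland standard and added to each dilution. Plates were incubated 24 h at 37 °C. MIC was the lowest concentration giving no visible growth (turbidity).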

Escherichia coli = test: Antimicrobial activity against Escherichia coli KCTC 1923 after 24 hrs by broth dilution method; settings: KCTC 1923, 24 h; in short: as §1

Row | Structure (SMILES) | MIC (Saccharomyces cerevisiae) | MIC (Bacillus subtilis) | MIC (Escherichia coli)
1 | C=C/C=C(\C)CC[C@@H](O)C[C@H](O)CC(=O)OC [IEODOMYCIN A] | 256 mg/L (≈ 1060 µM) | 32 mg/L (≈ 132 µM) | 32 mg/L (≈ 132 µM)
2 | C[C@@H](O)CCC/C=C/C=C/C(=O)O [IEODOMYCIN D] | 256 mg/L (≈ 1390 µM) | 32 mg/L (≈ 174 µM) | 32 mg/L (≈ 174 µM)
3 | C[C@@H](O)CCC/C=C/C=C/[C@@H](O)CC(=O)O [IEODOMYCIN C] | 256 mg/L (≈ 1120 µM) | 32 mg/L (≈ 140 µM) | 32 mg/L (≈ 140 µM)
4 | C=C/C=C(\C)CC[C@@H]1C[C@H](O)CC(=O)O1 [IEODOMYCIN B] | 256 mg/L (≈ 1220 µM) | 32 mg/L (≈ 152 µM) | 32 mg/L (≈ 152 µM)
